# Experimental data pooled from the literature.
# Lines come from different studies, so protocols differ.
# OPRM1: Mu-type opioid receptor (OPRM1, Homo sapiens, UniProt P35372)
# GRK4: G protein-coupled receptor kinase 4 (GRK4, Homo sapiens, UniProt P32298)
Structure (SMILES),target,observed,mode,method,concentration,quantity,result
NC/C(=C\F)COc1cccc(Cn2c(=S)[nH]c(=O)c3[nH]cnc32)c1,OPRM1,ligand displacement,,radioligand,10 µM,inhibition,< 50%
C1=C/COCc2cc(ccc2OCCN2CCCC2)Nc2nccc(n2)-c2cccc(c2)COC/1,"eIF-2-alpha kinase GCN2 (EIF2AK4, Homo sapiens, UniProt Q9P2K8, S808G)",binding,,,0.1 µM,remaining binding,9.6%
Cc1cc(S(=O)(=O)N[C@H]2CC[C@H](CN3CCN(c4ccc(C5CCC(=O)NC5=O)cc4F)CC3)CC2)ccc1Nc1ncc(C(F)(F)F)c(N2CCC[C@](C)(O)C2)n1 (stereo partly shown),GRK4,binding,,competition with immobilised ligand,1 µM,remaining binding,89%
Cc1cc(F)cc2c(CCC(=O)N[C@@H]3C(=O)NC[C@H]3O)c(-c3ccc(F)cc3)[nH]c12,OPRM1,cell-free assay,,,10 µM,inhibition,5%
CCCCC(=O)Nc1ccc(-c2ccc3ncn(CCC)c(=O)c3c2)cn1,"Ephrin type-A receptor 6 (EPHA6, Homo sapiens, UniProt Q9UF33)",binding,,competition with immobilised ligand,0.5 µM,remaining binding,100%
COc1ccc2oc(-c3ccc4nc(N)oc4c3)c/c(=N\c3ccccc3NC(=O)CCN)c2c1,"Protein kinase C alpha type (PRKCA, Homo sapiens, UniProt P17252)",binding,,,1 µM,remaining binding,100%
CCN1/C(=C/C(C)=O)Sc2ccc(F)cc21,OPRM1,ligand displacement,,radioligand,10 µM,inhibition,0.11%
C[C@]1(O)CCCN(c2nc(Nc3ccc(S(=O)(=O)N[C@H]4CC[C@H](CN5CCN(c6ccc(C7CCC(=O)NC7=O)cc6F)CC5)CC4)cc3Cl)ncc2C(F)(F)F)C1 (stereo partly shown),GRK4,binding,,competition with immobilised ligand,1 µM,remaining binding,93%
Cc1cc(O)c(-c2ccc([C@@H](C)CN(C)C)cc2)c2c1[nH]c(=O)c1sccc12,"SRSF protein kinase 1 (SRPK1, Homo sapiens, UniProt Q96SB4)",enzyme activity,inhibitor,,0.1 µM,inhibition,1.88%
C#Cc1cc(-c2cc(Nc3nc(N[C@@H](C)c4ccc(F)cn4)ncc3Cl)n[nH]2)ccc1C=O,"cGMP-dependent protein kinase 1 (PRKG1, Homo sapiens, UniProt Q13976)",enzyme activity,inhibitor,,0.2 µM,inhibition,3.89%
